Here are results for 1 molecule from ChEMBL document CHEMBL4251664, “Biocompatible Boron-Containing Prodrugs of Belinostat for the Potential Treatment of Solid Tumors” (ACS Med Chem Lett, 2018).

Each structure is given as a SMILES string.

Series [1] deals with MCF7. The series is described as follows: Antiproliferative activity against human MCF7 cells after 72 hrs by resazurin dye based fluorescence assay. The format is functional, cell-based. The settings on record: MCF7, 72 h.
For series [2], the system named is MDA-MB-231. The series can be described thus: Prodrug conversion in human MDA-MB-231 cells assessed as belinostat level after 3 days by UHPLC-MS/MS analysis. The format is ADME, cell-based. The settings on record: mda-mb-231, 72 h. The method, boiled down: (§1)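 MDA-MB-231 or HeLa cells were incubated with the pinacol boronate prodrug, and culture medium was sampled daily from day 1 to day 6. The prodrug, boronic acid forms and belinostat were separated, identified and quantified by HPLC coupled to an Orbitrap mass spectrometer. Results are in ng/mL as mean ± SEM of triplicate experiments.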

Series [3] relates to HeLa. The series is described as follows: Prodrug conversion in human HeLa cells assessed as (E)-4-((3-(3-(N-phenylsulfamoyl)phenyl)acrylamidooxy)methyl)phenylboronic acid level after 1 day by UHPLC-MS/MS analysis. The format is ADME, cell-based. The settings on record: 24 h. The method, boiled down:
as §1

The test system of series [4] is HeLa. The series can be described thus: Antiproliferative activity against human HeLa cells after 72 hrs by resazurin dye based fluorescence assay. The format is functional, cell-based.
Series [5] deals with MCF7. The series is described as follows: Antitumor activity against human MCF7 cells implanted in ovariectomized nu/nu mouse assessed as tumor weight at 10 mg/kg, sc administered once daily for 22 days measured post last dose (reference value: 743 +/- 142 mg). The format is functional.
Series [6] addresses T1, Protein deacetylase HDAC6 (Homo sapiens, UniProt Q9UBN7).
T1 sequence (Q9UBN7 whole entry): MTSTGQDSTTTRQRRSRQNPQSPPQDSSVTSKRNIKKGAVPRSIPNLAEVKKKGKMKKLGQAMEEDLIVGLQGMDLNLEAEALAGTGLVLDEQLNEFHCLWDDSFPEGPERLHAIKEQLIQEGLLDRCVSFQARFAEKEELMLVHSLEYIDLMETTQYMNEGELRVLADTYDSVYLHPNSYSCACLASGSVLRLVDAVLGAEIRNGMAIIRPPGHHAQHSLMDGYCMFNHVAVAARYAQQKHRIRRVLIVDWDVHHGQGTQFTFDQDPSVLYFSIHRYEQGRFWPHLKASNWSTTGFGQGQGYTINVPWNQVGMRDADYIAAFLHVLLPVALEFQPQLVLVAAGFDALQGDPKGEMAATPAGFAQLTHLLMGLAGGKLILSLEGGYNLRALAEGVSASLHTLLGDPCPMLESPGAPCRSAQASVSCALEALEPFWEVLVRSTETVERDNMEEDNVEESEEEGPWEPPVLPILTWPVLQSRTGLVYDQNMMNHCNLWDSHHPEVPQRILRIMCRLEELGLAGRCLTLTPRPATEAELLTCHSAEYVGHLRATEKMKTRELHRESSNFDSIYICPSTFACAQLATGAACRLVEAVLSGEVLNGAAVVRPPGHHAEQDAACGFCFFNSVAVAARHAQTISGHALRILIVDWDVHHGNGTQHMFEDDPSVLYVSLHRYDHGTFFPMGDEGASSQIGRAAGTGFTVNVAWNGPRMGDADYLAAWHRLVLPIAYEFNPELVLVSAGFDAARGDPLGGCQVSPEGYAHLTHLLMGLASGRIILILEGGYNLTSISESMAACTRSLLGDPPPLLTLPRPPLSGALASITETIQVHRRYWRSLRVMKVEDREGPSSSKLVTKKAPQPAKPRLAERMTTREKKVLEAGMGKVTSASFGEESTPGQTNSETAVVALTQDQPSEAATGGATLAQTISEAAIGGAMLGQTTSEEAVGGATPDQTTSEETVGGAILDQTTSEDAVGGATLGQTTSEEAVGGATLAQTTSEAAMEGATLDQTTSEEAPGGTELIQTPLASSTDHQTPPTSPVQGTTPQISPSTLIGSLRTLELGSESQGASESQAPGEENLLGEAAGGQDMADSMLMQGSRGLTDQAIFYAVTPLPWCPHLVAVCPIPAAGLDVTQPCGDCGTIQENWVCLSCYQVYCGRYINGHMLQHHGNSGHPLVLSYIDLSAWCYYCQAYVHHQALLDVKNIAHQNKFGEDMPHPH
The series is described as follows: Inhibition of human HDAC6 using RHKK(Ac)AMC as substrate.

A further series has as its target T2, Histone deacetylase 8 (Homo sapiens, UniProt Q9BY41).
T2 sequence (Q9BY41 whole entry): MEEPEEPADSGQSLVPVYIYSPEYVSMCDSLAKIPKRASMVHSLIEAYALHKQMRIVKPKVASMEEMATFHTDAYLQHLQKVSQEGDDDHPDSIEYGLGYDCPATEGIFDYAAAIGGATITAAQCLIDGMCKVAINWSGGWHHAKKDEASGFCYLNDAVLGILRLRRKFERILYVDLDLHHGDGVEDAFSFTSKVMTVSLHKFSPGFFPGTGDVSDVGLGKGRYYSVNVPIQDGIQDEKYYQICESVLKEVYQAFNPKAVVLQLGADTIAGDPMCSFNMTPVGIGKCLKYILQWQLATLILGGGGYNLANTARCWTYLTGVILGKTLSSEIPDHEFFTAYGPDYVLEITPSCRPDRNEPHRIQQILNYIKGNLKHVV
The series is described as follows: Inhibition of human HDAC8 using RHK(Ac)K(Ac)AMC as substrate.

Series [7] relates to MDA-MB-231. The series is described as follows: Prodrug conversion in human MDA-MB-231 cells assessed as belinostat level after 1 day by UHPLC-MS/MS analysis. The format is ADME, cell-based. The settings on record: mda-mb-231, 24 h. The method, boiled down:
as §1

For the next series, the system named is Mus musculus. The series is described as follows: Toxicity in ovariectomized nu/nu mouse implanted with human MCF7 cells assessed as effect on body weight at 10 mg/kg, sc administered once daily for 22 days. The settings on record: in vivo, 528 h. The format is organism-based. In a few lines:
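MCF-7 xenograft in mice, dosed 10 mg/kg/day by subcutaneous injection alongside a vehicle group. Treatment ran 22 days. Body weights were compared with the vehicle group, and tumour volume was measured over the same period. At the end, mice were sacrificed and tumours removed.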

For series [8], the system named is HeLa. The series can be described thus: Prodrug conversion in human HeLa cells assessed as belinostat level after 6 days by UHPLC-MS/MS analysis. The format is ADME, cell-based. The settings on record: 144 h. In a few lines: as §1
The next series relates to A549. The series is described as follows: Antiproliferative activity against human A549 cells after 72 hrs by resazurin dye based fluorescence assay. The format is functional, cell-based. The settings on record: A549, 72 h. Background: Resazurin is reduced to fluorescent resorufin, in cell work by metabolically active cells.
In series [9] the test system is MDA-MB-231. The series can be described thus: Antiproliferative activity against human MDA-MB-231 cells after 72 hrs by resazurin dye based fluorescence assay. The format is functional, cell-based. The settings on record: MDA-MB-231, 72 h.
For series [10], the system named is HeLa. The series is described as follows: Prodrug conversion in human HeLa cells assessed as (E)-4-((3-(3-(N-phenylsulfamoyl)phenyl)acrylamidooxy)methyl)phenylboronic acid level after 6 days by UHPLC-MS/MS analysis. The format is ADME, cell-based. The settings on record: 144 h. In a few lines: as §1
Series [11] concerns HeLa. The series is described as follows: Prodrug conversion in human HeLa cells assessed as belinostat level after 3 days by UHPLC-MS/MS analysis. The format is ADME, cell-based. The settings on record: 72 h. In a few lines: as §1
Series [12] has as its system HeLa. The series is described as follows: Prodrug conversion in human HeLa cells assessed as belinostat level after 1 day by UHPLC-MS/MS analysis. The format is ADME, cell-based. The settings on record: 24 h. In a few lines: as §1
For series [13], the system named is MDA-MB-231. The series is described as follows: Prodrug conversion in human MDA-MB-231 cells assessed as (E)-4-((3-(3-(N-phenylsulfamoyl)phenyl)acrylamidooxy)methyl)phenylboronic acid level after 4 days by UHPLC-MS/MS analysis. The format is ADME, cell-based. The settings on record: mda-mb-231, 96 h. The method, boiled down: as §1
The test system of series [14] is MDA-MB-231. The series can be described thus: Prodrug conversion in human MDA-MB-231 cells assessed as (E)-4-((3-(3-(N-phenylsulfamoyl)phenyl)acrylamidooxy)methyl)phenylboronic acid level after 1 day by UHPLC-MS/MS analysis. The format is ADME, cell-based. The settings on record: mda-mb-231, 24 h. The method, boiled down: as §1
Series [15] concerns HeLa. The series is described as follows: Prodrug conversion in human HeLa cells assessed as (E)-4-((3-(3-(N-phenylsulfamoyl)phenyl)acrylamidooxy)methyl)phenylboronic acid level after 2 days by UHPLC-MS/MS analysis. The format is ADME, cell-based. The settings on record: 48 h. In a few lines: as §1

In the case of `CC1(C)OB(c2ccc(CONC(=O)/C=C/c3cccc(S(=O)(=O)Nc4ccccc4)c3)cc2)OC1(C)C`, the IC50 worked out at 1460 nM with MCF7 [1], 273 nM with HeLa [4], 453 nM in the series with A549 and 303 nM in the series on MDA-MB-231 [9]. For the same molecule, the Drug metabolism with MDA-MB-231 [2] came to 20.3 ng/mL; in the series with HeLa [3], 282.7 ng/mL; in the series on MDA-MB-231 [7], 30.7 ng/mL; in the series on HeLa [8], 3.8 ng/mL; in the series with HeLa [10], 49.6 ng/mL; in the series with HeLa [11], 13.4 ng/mL. The Drug metabolism with HeLa [12] stood at 8.4 ng/mL; with MDA-MB-231 [13], 171.8 ng/mL; in the series with MDA-MB-231 [14], 331.8 ng/mL; in the series on HeLa [15] it was 147.4 ng/mL. The Activity in the series with MCF7 [5] was 109 mg; with Mus musculus it was “Non-Toxic”. Moreover, the EC50 in series [6] was determined as 20200 nM; on Histone deacetylase 8, 341000 nM.

What is called IC50 is the concentration at which inhibition is half-maximal. Lower therefore signals greater potency. As a reminder, the EC50 is the concentration needed to bring the measured effect to its halfway point.
